# The list is not random: actives were taken first. Their share in the collection is about 1.7%.
# SR-BI HDL uptake – mouse SR-BI HDL lipid transfer inhibition; Q61009; ldlA[mSR-BI] CHO cells, DiI-HDL uptake fluorescence, 3 h; inhibition, % at 12.5 µM; 320,000 compounds, 0.96% hits; AID 488896;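 active = mean replicate inhibition of at least 70% and a set share of replicates each scoring 70 or more; inconclusive = meets just one of the two criteria; inactive = fails both criteria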;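 also: 0% = median of neutral control wells and 100% = median of positive control wells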
# Target sequence (Q61009 whole entry, looked up): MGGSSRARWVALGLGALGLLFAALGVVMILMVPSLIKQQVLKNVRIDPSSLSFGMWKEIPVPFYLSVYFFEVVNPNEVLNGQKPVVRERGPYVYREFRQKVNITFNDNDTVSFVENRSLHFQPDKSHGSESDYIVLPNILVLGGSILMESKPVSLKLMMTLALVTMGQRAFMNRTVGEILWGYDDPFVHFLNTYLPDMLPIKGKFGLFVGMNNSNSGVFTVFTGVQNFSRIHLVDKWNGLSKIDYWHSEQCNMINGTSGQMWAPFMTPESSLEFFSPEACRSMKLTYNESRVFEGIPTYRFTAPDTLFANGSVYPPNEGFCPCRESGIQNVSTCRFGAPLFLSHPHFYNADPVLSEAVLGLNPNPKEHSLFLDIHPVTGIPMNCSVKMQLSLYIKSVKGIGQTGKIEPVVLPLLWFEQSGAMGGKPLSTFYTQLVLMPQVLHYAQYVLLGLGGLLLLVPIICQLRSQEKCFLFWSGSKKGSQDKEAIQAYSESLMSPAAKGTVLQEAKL
# SR-BI DiI-HDL act – enhances SR-BI lipid uptake from DiI-HDL. 320,000 compounds, 0.096% hits. activation, % at 12.5 µM. AID 504775. CHO ldlA[mSR-BI] cells, DiI-HDL uptake fluorescence, 3 h; 100 = double the neutral-control signal;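 active = mean replicate activation of at least 60% and every replicate at or above 60%; inconclusive = mean or all-replicate condition met, but not both; inactive = mean below 60% and not all replicates reaching 60%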;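 also: 0% = median plate neutral-control signal and 100% = twice that signal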
#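 Material – SR-BI-overexpressing, LDLR-lacking CHO cells · Medium – BSA-supplemented, HEPES-buffered Ham's F12, pH 7.4 · Doses – single concentration · Times – compound with DiI-HDL co-incubation, 3 h at 37 °C · Measured by – bottom-read fluorescence, 550/595 nm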
# C2C12 statin – protects C2C12 myotubes from simvastatin toxicity. ATP luminescence, 48 h; scaled: DMSO 0, geranylgeraniol control 100. rescue of ATP level, % at 7.49 µM. 330,000 compounds, 0.78% hits. AID 602340;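 active = mean ATP rescue above about 67%, or every replicate alone reaching that limit, limit read from the data, passing the limit was not always enough; inconclusive = no clear call, values can overlap the other calls; inactive = mean under the limit and some replicate under it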;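 also: myotubes were challenged with 10 µM simvastatin during compound exposure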
# Vif inh – inhibitors of HIV Vif | HEK293T cells, Vif self-association by quenched fluorescence, imaging, 24 h | inhibition, % at 7.49 µM | 340,000 compounds, 0.35% hits; in the data active = inhibition above about 50%, passing the limit was not always enough; inconclusive = no clear call, values can overlap the other calls; inactive = below about 31%
# An asterisk follows results filed as active; ? = inconclusive; . = not tested or not shown.
SMILES,SR-BI HDL uptake,SR-BI DiI-HDL act,C2C12 statin,Vif inh
CCN1/C(=C/c2ccc3ccccc3[n+]2CC)C=Cc2ccccc21,87*,-87,-203,-24
CCNC(=O)Nc1ccc2c(c1)C(=O)N(C)[C@H]1CC[C@@H](CC(=O)NCC3CCCCC3)O[C@H]1CO2,.,.,9,.
O=c1[nH]ncc(N/N=C\c2cccnc2)c1Cl,-19,19,.,-2
CC(=O)Nc1ccc(NC(=O)/C=C/c2ccc3c(c2)OCO3)cc1,11,-11,.,0
C/C(CCc1ccc2c(c1)OCO2)=N\N=C1\NC(=O)CC(C(=O)Nc2ccccc2F)S1 (configuration not stated),73*,-73,.,0
COc1ccccc1C(=O)NCC(=O)OC(C)C(=O)NC(=O)NC1CCCCC1 (configuration not stated),-10,10,87*,6
O=C(CCCn1c(=S)[nH]c2ccccc2c1=O)N1CCN(c2cccc(Cl)c2)CC1,52,-52,.,107*
C[C@H](CO)N1C[C@H](C)[C@@H](CN(C)S(=O)(=O)c2cn(C)cn2)Oc2c(NC(=O)NC3CCCCC3)cccc2C1=O,.,.,-7,.
Cc1noc(C)c1S(=O)(=O)Nc1ccc2c(c1)CC(=O)N([C@H](C)CO)C[C@@H](C)[C@@H](CN(C)C(=O)Nc1cccc3ccccc13)O2,.,.,29,.
C/C=C/c1ccc([C@@H]2[C@H](CO)N(CC3CC3)[C@H]2CNC(=O)c2ccccc2)cc1,.,.,-27,.
Cc1cccc(-c2cc3nc(-c4ccccc4)cc(N4CCC5(CC4)OCCO5)n3n2)c1,83*,-83,.,-8
CCOC(=O)CCCCC(=O)c1[nH]c(=O)[nH]c1CSc1nc2ccccc2[nH]1,17,-17,95*,1
Cc1cccc(NC(=O)CCc2c(C)nn(-c3ccc(N4CCOCC4)nn3)c2C)c1,61,-61,-12,5
COc1cc(C2=NOC(C(=O)N3CCN(c4ccc(F)cc4)CC3)C2)cc(OC)c1OC (configuration not stated),79*,-79,34,-6
COC(=O)c1scc(C)c1NC(=O)C1CCCCC1,2,-2,83*,-2
CC(=O)C[C@@H](O)CC(=O)[C@@H]1OC(=O)CCCCCCCCc2ccccc21,-1,1,125*,4
C[C@@H]1CN([C@@H](C)CO)C(=O)CCCn2cc(nn2)CO[C@@H]1CN(C)C(=O)NC1CCCC1,.,.,1,.
C[C@@H]1CN([C@@H](C)CO)C(=O)c2cccc(NC(=O)C3CC3)c2O[C@H]1CN(C)S(=O)(=O)c1ccc(Cl)cc1,.,.,-27,.
O=C(/C=C/NNC(=O)c1ccccc1)c1ccc([N+](=O)[O-])cc1,123*,-123,12,4
CCC(C)NCC(=O)Nc1cc(S(=O)(=O)N(CC)c2ccccc2)ccc1Cl (configuration not stated),72*,-72,-6,-15
O=C(c1cc(Cl)c(=O)n(Cc2ccccc2)c1)N1CCOCC1,3,-3,.,62*
Cc1noc(C)c1S(=O)(=O)Nc1ccc2c(c1)CC(=O)N([C@@H](C)CO)C[C@@H](C)[C@H](CN(C)Cc1ccc(Oc3ccccc3)cc1)O2,.,.,64,.
Cc1cc(OCC(C)C)ccc1/C(O)=C1/C(=O)C(=O)N(Cc2cccnc2)C1c1ccncc1 (configuration not stated),-9,9,4,54*
C[C@H](CO)N1C[C@H](C)[C@H](CN(C)Cc2ccc3c(c2)OCO3)Oc2ccc(NC(=O)Nc3ccc(C(F)(F)F)cc3)cc2C1=O,.,.,13,.
CCCCCn1c(N)c(-c2nc3ccccc3s2)c2c([N+](=O)[O-])nn(C)c(=O)c21,84*,-84,-9,3
SMILES,SR-BI HDL uptake,SR-BI DiI-HDL act,C2C12 statin,Vif inh
O=C(C[C@H]1C=C[C@H](NC(=O)NC2CCCCC2)[C@@H](CO)O1)NCc1ccccc1,.,.,-3,.
CC(C)(C)OC(=O)N1CCNc2ccccc2C1,.,.,96*,-6
Cc1ccc(NC(=O)Nc2ccc(C(=O)N3CCOCC3)cc2)cc1,4,-4,28,-4
COCCN=c1scc(-c2ccc3c(c2)NC(=O)CO3)n1/N=C(\C)c1ccc(O)cc1,?,-71,0,2
O=C(/C=C/NNC(=O)c1ccccc1)c1ccccc1,?,-71,-7,18
CCN(CC)c1ccc(CC(=O)NC(C)Cc2ccccc2)cc1 (configuration not stated),12,-12,11,101*
Cc1noc(C)c1NC(=O)Nc1ccc2c(c1)CC(=O)N([C@@H](C)CO)C[C@H](C)[C@@H](CN(C)S(=O)(=O)c1ccc(Cl)cc1)O2,.,.,1,.
COc1ccc(NC(=O)c2cn(-c3ccccc3)nc2-c2cc3ccccc3o2)cc1,81*,-81,29,.
COc1ccc(/C=N/Nc2ncc(-c3ccccc3)cn2)c(OC)c1,23,-23,2,6
COc1ccc(S(=O)(=O)N2CCOCC2)cc1C(C)C,-18,18,10,0
CS(=O)(=O)Nc1ccccc1C(=O)Nc1ccccc1C(=O)N1CCCC1,-15,15,5,-4

# Source: PubChem
